Where a SMILES comes first, the peptide text is derived from it. [ ]: non-standard residue; d: D form.
Columns and labels:
Assay type in all cases: in vivo, human
[1] = tested on: peripheral blood mononuclear cells (PBMCs); assay: Mitochondrial membrane potential of PBMCs; settings: for Mitochondrial membrane potential (Delta psi), contrast vs placebo (95% CI) / Percentage of dysfunctional PMBCs, contrast vs placebo (95% CI): ANCOVA; for Mitochondrial membrane potential (Delta psi), LS mean: PBMCs
Outline: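 Live PBMCs were stained with JC-1 and read by flow cytometry, FL-2 for healthy and FL-1 for dysfunctional mitochondria. A fraction of cells was treated with CCCP as uncoupled positive control, and ΔΨm was calculated from FL2/FL1 ratios ×100. Blood was drawn 1 h before dosing on day 1 and 1.5 h after the final dose on day 7 (Part 1), and 1.5 h post-dose on day 27 (Part 2). Analysis was mixed-model ANCOVA with baseline as covariate.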

[2] = Plasma pharmacokinetics of SBT-020
Outline: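 Dosing was subcutaneous once daily. In Part 1, 24-h plasma profiles were taken on day 1 and at steady state (day 7); Part 2 used steady-state troughs only. Plasma aliquots were spiked with 5% aqueous formic acid, and active-arm samples were assayed by validated LC-MS (LLOQ 2.5 ng/mL). Noncompartmental analysis set pre-Cmax values below LLOQ to zero and excluded post-Cmax ones.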

[3] = tested on: mitochondrial function in the visual cortex; assay: 31P-MRS of the visual cortex before, during and after visual stimulation; settings: Part 2, 25 mg s.c. once daily 28 d
Outline: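 At 3 T, a 6-cm 31P transmit/receive surface coil was placed over the visual cortex, positioned using a 10-mm water sphere on 1H images. Adiabatic pulse-acquire (TR 2 s, flip 90°) FIDs were collected for 4 min at rest (128 averages), 8 min during visual activation (256) and 8 min after (256). Time-domain fitting with prior knowledge gave PCr/ATP, Pi/PCr, Pi/ATP and pH. Scans ran on day −1 and 1.5 h post-dose on day 27; mixed-model ANCOVA used baseline as covariate.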

[4] = Part 1, 5 mg s.c. once daily 7 d
[5] = Part 1, 5 mg s.c. once daily 7 d, n=6, day 7, 1.5 h post dose
[6] = Part 1, 15 mg s.c. once daily 7 d
[7] = Part 1, 25 mg s.c. once daily 7 d
[8] = Part 2, 25 mg s.c. once daily 28 d
[9] = Part 2, 25 mg s.c. once daily 28 d, n=11, day 27, 1.5 h post dose

With `N=C(N)NCCC[C@@H](NC(=O)[C@@H](N)Cc1ccccc1)C(=O)N[C@@H](Cc1ccccc1)C(=O)N[C@@H](CCCCN)C(N)=O` [SBT‐020, H‐Phe‐D‐Arg‐Phe‐Lys‐NH2] (H-F[dR]FK-NH2) as the compound, how does the “Mitochondrial membrane potential (Delta psi), contrast vs placebo (95% CI)” value [1, 4] read?
The value was 263.528 (−1151.3, 1678.31) P = .7001.

What about the “Percentage of dysfunctional PMBCs, contrast vs placebo (95% CI)” value (from here on “Percentage of dysfunctional PMBCs … (95% CI)”) [1, 4] of the same compound?
Its value is −1.980 (−3.819, −0.141) P = .0363%.

What about the “Percentage of dysfunctional PMBCs, LS mean” value (shortened to “Percentage … LS mean”) [1, 5] of the same compound?
The value was 3.82%.

What about the “Mitochondrial membrane potential (Delta psi), LS mean” value [1, 5] of the same compound?
The value was 3162.27.

And the “Mitochondrial membrane potential (Delta psi), contrast vs placebo (95% CI)” value [1, 6]?
The value was −16.375 (−1411.2, 1378.48) P = .9806.

And the “Percentage of dysfunctional PMBCs … (95% CI)” value [1, 6]?
The value was −3.002 (−4.980, −1.025) P = .0051%.

And the “Percentage … LS mean” value ([1]; Part 1, 15 mg s.c. once daily 7 d, n=6, day 7, 1.5 h post dose)?
The value was 2.80%.

What about the “Mitochondrial membrane potential (Delta psi), contrast vs placebo (95% CI)” value [1, 7] of the same compound?
Its value is 1513.21 (114.067, 2912.36) P = .0356.

What about the “Percentage of dysfunctional PMBCs … (95% CI)” value [1, 7] of the same compound?
The value was −2.052 (−3.894, −0.210) P = .0310%.

What about the “Percentage … LS mean” value ([1]; Part 1, 25 mg s.c. once daily 7 d, n=6, day 7, 1.5 h post dose) of the same compound?
The value was 3.75%.

What about the “Mean percentage of dysfunctional PBMCs after 7 days of treatment” value (shortened to “Mean percentage … after 7 days of treatment”) ([1]; Part 1, 5‐mg cohort, baseline mean 3.2) of the same compound?
Its value is 3.4%.

What about the “Mean ∆Ψm after 7 days of treatment” value ([1]; Part 1, 5‐mg cohort, baseline mean 2956) of the same compound?
The value was 2948.

And the “Mean percentage … after 7 days of treatment” value ([1]; Part 1, 15‐mg cohort, baseline mean 4.3)?
The value was 3.8%.

And the “Mean ∆Ψm after 7 days of treatment” value ([1]; Part 1, 15‐mg cohort, baseline mean 3,316)?
Its value is 3,282.

What about the “Mean percentage … after 7 days of treatment” value ([1]; Part 1, 25‐mg cohort, baseline mean 3.2) of the same compound?
The value was 3.4%.

What about the “Mean ∆Ψm after 7 days of treatment” value ([1]; Part 1, 25‐mg cohort, baseline mean 3715) of the same compound?
Its value is 5279.

What about the “Mitochondrial membrane potential (Delta psi), contrast vs placebo (95% CI)” value [1, 8] of the same compound?
The value was 1065.4 (−495.2, 2626.0) P = .17.

What about the “Percentage of dysfunctional PMBCs … (95% CI)” value [1, 8] of the same compound?
Its value is −0.75 (−3.93, 2.42) P = .62%.

And the “Percentage … LS mean” value [1, 9]?
Its value is 4.08%.

And the “Mitochondrial membrane potential (Delta psi), LS mean” value [1, 9]?
The value was 4090.47.

And the “Mean percentage of dysfunctional PBMCs after 28 days of treatment” value ([1]; Part 2, active group 25 mg, baseline mean 4.6)?
The value was 4.2%.

What about the “Mean ∆Ψm after 28 days of treatment” value ([1]; Part 2, active group 25 mg, baseline mean 3770) of the same compound?
The value was 4124.

What about the “Exposure higher between day 1 and day 7” value ([2]; Part 1, 25‐mg dose cohort) of the same compound?
The value was “approximately 10%”.

And the Accumulation ([2]; Part 2, weekly trough samples, 28 days of daily 25 mg s.c.)?
Its Accumulation is “did not accumulate”.

What about the “Median percentage of extrapolated AUC” value ([2]; Part 1 day 7, 15‐mg cohort) of the same compound?
Its value is “less than 2%”.

And the “Apparent elimination half‐life” value ([2]; Part 1 day 7, 15‐mg cohort, mean)?
The value was 3.94 h.

And the “Median percentage of extrapolated AUC” value ([2]; Part 1 day 7, 25‐mg cohort)?
Its value is “less than 2%”.

What about the Tmax ([2]; human, plasma, sc) of the same compound?
The Tmax was about 1 h.

What about the “Dose proportionality of exposure” value ([2]; once daily subcutaneous administration) of the same compound?
Its value is “dose‐proportional exposure”.

What about the “Effect on brain mitochondrial function compared to placebo” value [3] of the same compound?
Its value is “No overall statistically significant effect”.

What about the “PCr/ATP after visual stimulation (central 31P‐MRS), contrast vs placebo (95% CI)” value ([3]; ANCOVA) of the same compound?
Its value is −0.02 (−0.1, 0.05) P = .57.

What about the “Pi/ATP after visual stimulation (central 31P‐MRS), contrast vs placebo (95% CI)” value ([3]; ANCOVA) of the same compound?
Its value is 0.0073 (−0.0270, 0.0415) P = .6613.

What about the “Pi/ATP before visual stimulation (central 31P‐MRS), contrast vs placebo (95% CI)” value ([3]; ANCOVA) of the same compound?
The value was −0.002 (−0.02, 0.02) P = .80.

And the “Pi/ATP during visual stimulation (central 31P‐MRS), contrast vs placebo (95% CI)” value ([3]; ANCOVA)?
Its value is −0.004 (−0.02, 0.01) P = .57.

What about the “Pi/PCr after visual stimulation (central 31P‐MRS), contrast vs placebo (95% CI)” value ([3]; ANCOVA) of the same compound?
Its value is 0.02 (−0.02, 0.06) P = .32.

What about the “Pi/PCr before visual stimulation (central 31P‐MRS), contrast vs placebo (95% CI)” value ([3]; ANCOVA) of the same compound?
Its value is 0.0007 (−0.02, 0.02) P = .93.

What about the “Pi/PCr during visual stimulation (central 31P‐MRS), contrast vs placebo (95% CI)” value ([3]; ANCOVA) of the same compound?
Its value is 0.004 (−0.03, 0.03) P = .81.

And the “PCr/ATP after visual stimulation (central 31P‐MRS), LS mean” value ([3]; n=11, day 27)?
Its value is 0.9.

What about the “PCr/ATP before visual stimulation (central 31P‐MRS), LS mean” value ([3]; n=11, day 27) of the same compound?
Its value is 0.8.

And the “PCr/ATP during visual stimulation (central 31P‐MRS), LS mean” value ([3]; n=11, day 27)?
The value was 0.8.

And the “PCr/ATP during‐after visual stimulation (central 31P‐MRS), LS mean” value ([3]; n=11, day 27)?
The value was −0.05.

And the “PCr/ATP during‐before visual stimulation (central 31P‐MRS), LS mean” value ([3]; n=11, day 27)?
The value was −0.03.

And the “Pi/ATP after visual stimulation (central 31P‐MRS), LS mean” value ([3]; n=11, day 27)?
Its value is 0.2.

Source: article PMC8247328 (British Journal of Clinical Pharmacology, 2020)
